Data as given in ChEMBL document CHEMBL3877241 (J Med Chem, 2016).
pIC50: −log10 of the molar value. The source made the active and inactive calls. No cut-off for these calls is given here.

Columns and labels:
[1] = target: Non-receptor tyrosine-protein kinase TYK2 (Homo sapiens, UniProt P29597); assay: Inhibition of human TYK2 (V877 to C1187 residues) expressed in mammalian expression system by KINOMEScan assay
[2] = target: Polyamine deacetylase HDAC10 (Homo sapiens, UniProt Q969S8); assay: Inhibition of HDAC10 (unknown origin) preincubated with enzyme followed by fluorogenic Arg-His-Lys-Lys(Ac)-AMC substrate addition measured after 2 hrs by fluorescence assay
Polyamine deacetylase HDAC10, sequence (Q969S8 whole entry): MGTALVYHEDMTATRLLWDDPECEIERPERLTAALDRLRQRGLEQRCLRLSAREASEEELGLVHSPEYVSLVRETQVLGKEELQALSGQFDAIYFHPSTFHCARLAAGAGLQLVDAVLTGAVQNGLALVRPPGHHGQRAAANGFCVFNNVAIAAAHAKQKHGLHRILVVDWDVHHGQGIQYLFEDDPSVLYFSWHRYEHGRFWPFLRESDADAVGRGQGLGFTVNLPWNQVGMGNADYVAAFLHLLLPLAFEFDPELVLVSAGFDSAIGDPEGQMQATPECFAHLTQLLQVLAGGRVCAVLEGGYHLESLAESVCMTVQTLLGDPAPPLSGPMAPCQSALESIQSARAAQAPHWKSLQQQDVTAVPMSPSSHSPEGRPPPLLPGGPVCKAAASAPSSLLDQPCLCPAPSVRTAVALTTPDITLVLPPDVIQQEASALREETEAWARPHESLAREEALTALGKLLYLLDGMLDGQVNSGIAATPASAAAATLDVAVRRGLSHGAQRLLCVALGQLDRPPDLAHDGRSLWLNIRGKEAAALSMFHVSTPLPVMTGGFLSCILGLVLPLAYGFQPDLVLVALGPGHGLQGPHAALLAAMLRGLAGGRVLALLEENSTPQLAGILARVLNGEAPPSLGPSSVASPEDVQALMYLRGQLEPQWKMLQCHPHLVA

[3] = Antiproliferative activity against human MDA-MB-231 cells after 72 hrs by MTT assay; type: functional, cell-based; conditions: MDA-MB-231, 72 h
MOLM-14 [4] = assay: Induction of apoptosis in human MOLM14 cells assessed as live cells at 3 uM after 48 hrs by Annexin-V FITC/propidium iodide staining based flow cytometry (reference value: 94 to 94.1%); type: functional
Method in brief: (§1)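 MOLM-14 cells treated 48 h at the stated concentrations; doxorubicin as positive control. Stained with Annexin V-FITC and propidium iodide and analysed by flow cytometry (at least 10,000 events). Gated quadrants: Annexin V−/PI− viable, Annexin V+/PI− early apoptotic, Annexin V+/PI+ late apoptotic.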

[5] = target: Phosphatidylinositol 4,5-bisphosphate 3-kinase catalytic subunit gamma isoform (Homo sapiens, UniProt P48736); assay: Inhibition of human PI3Kgamma (S144 to A1102 residues) expressed in mammalian expression system by KINOMEScan assay
Phosphatidylinositol 4,5-bisphosphate 3-kinase catalytic subunit gamma isoform, sequence (P48736 whole entry, the tested form may be a part, canonical isoform): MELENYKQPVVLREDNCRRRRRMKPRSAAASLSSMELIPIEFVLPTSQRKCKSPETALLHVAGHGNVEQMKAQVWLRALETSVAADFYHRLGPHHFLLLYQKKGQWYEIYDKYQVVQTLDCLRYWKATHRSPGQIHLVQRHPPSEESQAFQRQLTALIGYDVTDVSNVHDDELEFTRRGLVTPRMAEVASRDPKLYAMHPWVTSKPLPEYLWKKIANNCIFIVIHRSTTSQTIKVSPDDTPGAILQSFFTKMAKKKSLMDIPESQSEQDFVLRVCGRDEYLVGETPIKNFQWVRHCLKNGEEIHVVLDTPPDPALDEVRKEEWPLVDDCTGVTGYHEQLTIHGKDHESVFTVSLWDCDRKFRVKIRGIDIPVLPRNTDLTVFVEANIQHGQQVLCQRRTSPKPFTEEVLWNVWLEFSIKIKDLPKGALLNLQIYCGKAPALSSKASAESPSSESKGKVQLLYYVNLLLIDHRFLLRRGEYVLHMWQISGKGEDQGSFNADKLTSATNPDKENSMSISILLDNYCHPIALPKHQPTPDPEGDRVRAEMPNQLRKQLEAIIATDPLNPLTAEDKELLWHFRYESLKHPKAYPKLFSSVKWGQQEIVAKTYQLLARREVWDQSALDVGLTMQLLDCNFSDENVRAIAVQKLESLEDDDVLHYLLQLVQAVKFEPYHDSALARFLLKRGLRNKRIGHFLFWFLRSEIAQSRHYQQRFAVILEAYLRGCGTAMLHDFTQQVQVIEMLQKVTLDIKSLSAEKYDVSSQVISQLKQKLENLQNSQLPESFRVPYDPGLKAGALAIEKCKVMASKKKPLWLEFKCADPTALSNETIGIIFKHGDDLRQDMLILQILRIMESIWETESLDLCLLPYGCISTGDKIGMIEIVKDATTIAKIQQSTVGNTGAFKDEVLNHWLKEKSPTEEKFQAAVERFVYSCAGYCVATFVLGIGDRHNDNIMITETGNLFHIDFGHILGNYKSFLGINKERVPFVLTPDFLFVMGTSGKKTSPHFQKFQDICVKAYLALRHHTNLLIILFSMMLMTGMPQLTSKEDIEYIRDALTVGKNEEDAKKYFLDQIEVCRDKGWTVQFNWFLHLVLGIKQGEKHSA

[6] = target: Histone deacetylase 3/Nuclear receptor corepressor 2 (HDAC3/NCoR2) (Homo sapiens, UniProt O15379); assay: Inhibition of full length human recombinant C-terminal His-tagged HDAC3 (1 to 428 residues)/N-terminal GST-tagged NCOR2 (395 to 489 residues) expressed in insect cells preincubated with enzyme followed by fluorogenic Arg-His-Lys-Lys(Ac)-AMC substrate addition measured after 2 hrs by fluorescence assay
[7] = target: Mast/stem cell growth factor receptor Kit (Homo sapiens, UniProt P10721); assay: Inhibition of human KIT (I571 to D952 residues) expressed in bacterial expression system by KINOMEScan assay
[8] = Antiproliferative activity against human Jurkat cells; type: functional, cell-based
[9] = target: Receptor-type tyrosine-protein kinase FLT3 (Homo sapiens) (UniProt P36888); assay: Inhibition of FLT3 (unknown origin) at 0.1 uM preincubated for 20 mins followed by [33P]ATP addition measured after 120 mins by Hotspot assay relative to control
Receptor-type tyrosine-protein kinase FLT3 (Homo sapiens), sequence (P36888 whole entry): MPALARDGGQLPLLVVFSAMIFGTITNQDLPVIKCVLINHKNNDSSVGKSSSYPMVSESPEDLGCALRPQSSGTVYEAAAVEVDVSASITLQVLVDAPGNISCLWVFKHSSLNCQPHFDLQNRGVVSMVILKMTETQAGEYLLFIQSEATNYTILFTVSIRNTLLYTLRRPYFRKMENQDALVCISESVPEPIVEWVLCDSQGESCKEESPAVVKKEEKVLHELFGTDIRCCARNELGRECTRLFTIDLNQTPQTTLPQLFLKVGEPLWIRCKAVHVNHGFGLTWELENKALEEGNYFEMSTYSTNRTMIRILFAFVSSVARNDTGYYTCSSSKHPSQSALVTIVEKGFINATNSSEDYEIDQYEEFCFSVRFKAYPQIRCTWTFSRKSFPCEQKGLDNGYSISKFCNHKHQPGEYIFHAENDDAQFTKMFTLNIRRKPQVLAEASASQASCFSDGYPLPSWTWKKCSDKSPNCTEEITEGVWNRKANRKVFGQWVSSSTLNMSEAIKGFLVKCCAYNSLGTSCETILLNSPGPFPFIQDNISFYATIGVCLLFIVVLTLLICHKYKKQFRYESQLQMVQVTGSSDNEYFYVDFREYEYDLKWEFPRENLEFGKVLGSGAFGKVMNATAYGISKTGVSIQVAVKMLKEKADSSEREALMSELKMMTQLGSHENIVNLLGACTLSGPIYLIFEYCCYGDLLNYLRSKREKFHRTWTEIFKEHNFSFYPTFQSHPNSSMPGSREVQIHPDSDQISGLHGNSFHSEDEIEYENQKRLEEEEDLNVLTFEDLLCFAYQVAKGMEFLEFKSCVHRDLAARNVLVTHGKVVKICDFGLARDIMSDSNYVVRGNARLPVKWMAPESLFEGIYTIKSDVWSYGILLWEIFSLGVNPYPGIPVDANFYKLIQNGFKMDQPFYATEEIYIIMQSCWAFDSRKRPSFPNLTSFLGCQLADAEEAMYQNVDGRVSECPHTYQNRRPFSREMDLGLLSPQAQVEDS
Method in brief: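 Radiometric HotSpot kinase assay. Buffer: 20 mM HEPES pH 7.5, 10 mM MgCl2, 1 mM EGTA, 0.02% Brij35, 0.02 mg/mL BSA, 0.1 mM Na3VO4, 2 mM DTT, 1% DMSO. Compound added about 20 min before ATP/[33P]ATP (10 μM final). Reactions run 120 min at 25 °C, spotted on P81 filters and washed in phosphoric acid. Activity expressed relative to DMSO after background subtraction. Single-concentration panel at 100 nM in duplicate.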

[10] = target: Mitogen-activated protein kinase 8 (Homo sapiens, UniProt P45983); assay: Inhibition of full length human MAPK8 (M1 to Q384 residues) expressed in mammalian expression system assessed as residual activity at 100 nM by KINOMEScan assay relative to control
Mitogen-activated protein kinase 8, sequence (P45983 whole entry, the tested form may be a part): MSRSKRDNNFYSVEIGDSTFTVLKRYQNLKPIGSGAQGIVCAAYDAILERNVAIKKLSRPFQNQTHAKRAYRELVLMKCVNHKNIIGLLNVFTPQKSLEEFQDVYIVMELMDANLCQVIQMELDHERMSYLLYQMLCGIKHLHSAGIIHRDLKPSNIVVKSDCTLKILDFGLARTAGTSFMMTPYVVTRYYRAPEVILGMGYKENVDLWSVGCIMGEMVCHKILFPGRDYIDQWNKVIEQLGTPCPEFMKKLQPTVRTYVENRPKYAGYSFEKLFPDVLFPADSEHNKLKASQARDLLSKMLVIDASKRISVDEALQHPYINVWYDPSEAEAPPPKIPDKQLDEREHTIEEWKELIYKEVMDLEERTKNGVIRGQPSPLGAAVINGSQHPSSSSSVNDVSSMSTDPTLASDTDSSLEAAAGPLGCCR
Method in brief: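 DiscoveRx KINOMEscan competition binding against ATP sites in a 97-kinase panel, with compound at 100 nM. Binding reported as % of control.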

[11] = target: T1, Protein deacetylase HDAC6 (Homo sapiens) (UniProt Q9UBN7); assay: Inhibition of HDAC6 in human MOLM14 cells assessed as increase in acetylated tubulin level at 2 times antiproliferative IC50 after 16 to 48 hrs by immunoblot method; type: cell-based; conditions: MOLM-14
T1 sequence (whole entry): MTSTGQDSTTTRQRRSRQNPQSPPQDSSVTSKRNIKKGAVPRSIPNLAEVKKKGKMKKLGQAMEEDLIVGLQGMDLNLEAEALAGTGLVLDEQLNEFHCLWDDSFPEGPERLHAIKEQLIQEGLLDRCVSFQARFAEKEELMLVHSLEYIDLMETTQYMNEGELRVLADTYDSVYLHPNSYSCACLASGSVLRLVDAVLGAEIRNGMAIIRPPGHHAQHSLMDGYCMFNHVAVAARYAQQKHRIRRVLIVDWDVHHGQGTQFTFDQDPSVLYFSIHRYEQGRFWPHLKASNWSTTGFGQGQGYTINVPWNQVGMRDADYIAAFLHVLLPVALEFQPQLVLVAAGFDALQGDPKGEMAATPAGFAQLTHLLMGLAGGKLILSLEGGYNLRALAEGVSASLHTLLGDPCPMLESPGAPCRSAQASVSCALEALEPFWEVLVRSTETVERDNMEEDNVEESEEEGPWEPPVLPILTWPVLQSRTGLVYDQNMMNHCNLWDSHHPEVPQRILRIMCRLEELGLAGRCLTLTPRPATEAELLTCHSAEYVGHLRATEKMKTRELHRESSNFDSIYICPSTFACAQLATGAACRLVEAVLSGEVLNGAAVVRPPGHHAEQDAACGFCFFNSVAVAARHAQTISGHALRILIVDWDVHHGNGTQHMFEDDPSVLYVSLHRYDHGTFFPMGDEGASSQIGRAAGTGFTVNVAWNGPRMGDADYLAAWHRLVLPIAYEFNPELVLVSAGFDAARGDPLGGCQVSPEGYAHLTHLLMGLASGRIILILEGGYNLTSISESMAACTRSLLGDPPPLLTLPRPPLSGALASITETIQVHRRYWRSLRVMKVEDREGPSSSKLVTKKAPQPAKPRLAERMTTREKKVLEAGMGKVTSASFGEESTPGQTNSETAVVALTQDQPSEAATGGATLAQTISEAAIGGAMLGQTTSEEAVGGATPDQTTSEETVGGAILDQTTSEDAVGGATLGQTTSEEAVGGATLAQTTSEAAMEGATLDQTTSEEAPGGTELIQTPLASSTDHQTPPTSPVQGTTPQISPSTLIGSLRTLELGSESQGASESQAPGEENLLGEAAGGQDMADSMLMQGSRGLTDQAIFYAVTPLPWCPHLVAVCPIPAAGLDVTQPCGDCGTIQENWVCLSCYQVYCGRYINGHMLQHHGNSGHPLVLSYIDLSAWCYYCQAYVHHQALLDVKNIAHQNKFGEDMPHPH
Method in brief: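 KMS-12-BM or MOLM-14 cells (at least 3x10^6 per condition) treated at about 2x their proliferation IC50 in a time course of 0 to 48 h. Tubastatin (15 μM, 48 h) used as HDAC6 control. Lysates immunoblotted for acetyl-α-tubulin and acetyl-H3 (Lys9/Lys14); re-probed for α-tubulin and H3.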

[12] = Therapeutic index, ratio of IC50 for mouse TAMH cells to IC50 for human cancer cells; conditions: cancer cell lines
MOLM-14 [13] = assay: Induction of apoptosis in human MOLM14 cells assessed as early apoptotic cells at 3 uM after 48 hrs by Annexin-V FITC/propidium iodide staining based flow cytometry (reference value: 3.6 to 3.7%); type: functional; method in brief: as §1

Non-receptor tyrosine-protein kinase TYK2, sequence (P29597 whole entry, the tested form may be a part): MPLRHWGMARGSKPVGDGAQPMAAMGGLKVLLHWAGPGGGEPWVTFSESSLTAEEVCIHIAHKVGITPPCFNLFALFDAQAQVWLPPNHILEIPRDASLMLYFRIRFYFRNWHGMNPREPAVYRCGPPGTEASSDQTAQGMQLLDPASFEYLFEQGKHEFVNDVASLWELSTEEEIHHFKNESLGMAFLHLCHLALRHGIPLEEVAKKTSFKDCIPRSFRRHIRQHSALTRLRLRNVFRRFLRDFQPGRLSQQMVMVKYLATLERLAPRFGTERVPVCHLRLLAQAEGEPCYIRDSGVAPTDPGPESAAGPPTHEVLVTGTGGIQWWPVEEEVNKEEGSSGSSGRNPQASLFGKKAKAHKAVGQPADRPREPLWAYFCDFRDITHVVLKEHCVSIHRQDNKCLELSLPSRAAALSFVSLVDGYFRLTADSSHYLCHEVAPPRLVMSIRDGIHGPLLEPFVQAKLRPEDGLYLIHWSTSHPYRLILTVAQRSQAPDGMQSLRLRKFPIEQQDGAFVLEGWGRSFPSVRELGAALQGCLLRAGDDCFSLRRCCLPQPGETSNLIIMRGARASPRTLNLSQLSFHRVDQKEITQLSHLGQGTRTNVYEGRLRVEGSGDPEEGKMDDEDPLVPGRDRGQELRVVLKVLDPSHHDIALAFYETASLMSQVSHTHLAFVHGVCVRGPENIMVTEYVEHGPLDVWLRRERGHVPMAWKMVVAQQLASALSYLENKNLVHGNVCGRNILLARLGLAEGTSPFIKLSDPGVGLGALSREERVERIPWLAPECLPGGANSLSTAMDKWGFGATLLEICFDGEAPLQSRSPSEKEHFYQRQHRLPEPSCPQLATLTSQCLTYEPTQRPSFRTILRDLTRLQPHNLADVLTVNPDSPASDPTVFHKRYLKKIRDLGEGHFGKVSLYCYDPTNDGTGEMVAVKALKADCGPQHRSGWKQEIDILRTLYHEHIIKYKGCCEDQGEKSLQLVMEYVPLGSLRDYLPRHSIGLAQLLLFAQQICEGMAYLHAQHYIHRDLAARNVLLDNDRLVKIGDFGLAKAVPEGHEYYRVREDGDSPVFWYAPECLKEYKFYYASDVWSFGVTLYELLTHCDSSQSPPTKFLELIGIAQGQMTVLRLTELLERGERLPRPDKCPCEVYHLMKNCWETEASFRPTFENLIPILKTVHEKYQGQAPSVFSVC

For `O=C(CCCCCCOc1ccc2cc1COC/C=C/COCc1cccc(c1)-c1ccnc(n1)N2)NO`, the pIC50 [1] was 6.00 to 8.00, the pIC50 [2] was 7.10 and the pIC50 [3] was 5.84. For the same compound, the Activity (MOLM-14 [4]) was 29.9%, the pIC50 [5] was 6.00 to 8.00 and the pIC50 [6] was 5.66. The pIC50 [7] was 5.00 to 6.00, the pIC50 [8] was 5.92 and the inhibition [9] was 67%. The Activity [10] was 26%, the inhibition [11] was “Active” and the selectivity ratio [12] was 8.7. It also gave an Activity (MOLM-14 [13]) of 24.4%.
